Data on 20 compounds can be found in ChEMBL document CHEMBL2150991, “Synthesis of novel N-branched acyclic nucleoside phosphonates as potent and selective inhibitors of human, Plasmodium falciparum and Plasmodium vivax 6-oxopurine phosphoribosyltransferases” (J Med Chem, 2012).

The nature of series [1]: Cytostatic activity against human HeLaS3 cells. Conditions: hela s3. Type of series: ADME, cell-based.
Series [2] is described as follows: Cytotoxicity against cat CRFK cells. Type of series: cell-based, Felis catus.
Series [3] in a line: Cytotoxicity against human HEL cells. Type of series: cell-based.
Series [4] in a line: Cytotoxicity african green monkey Vero cells. Type of series: cell-based. Conditions: chlorocebus sabaeus.
Series [5] has as its system HL-60. The series can be described thus: Cytostatic activity against human HL60 cells. Type of series: ADME, cell-based.
Series [6] relates to L1210. The series can be described thus: Cytostatic activity against mouse L1210 cells. Type of series: ADME, cell-based.
Series [7] has as its system CCRF-CEM. The series can be described thus: Cytostatic activity against human CCRF-CEM cells. Type of series: ADME, cell-based.
The nature of series [8]: Inhibition of Plasmodium vivax HGPRT using Prib-PP as substrate by spectrophotometric assay in presence of guanine. Summed up:
(§1)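 Continuous spectrophotometric assay at 25 °C in 0.1 M Tris-HCl, 10 mM MgCl₂, pH 7.4. PRib-PP is the variable substrate. Guanine is held fixed at a saturating 60 μM. Values are apparent Ki, since only one concentration of the second substrate was used. Each was calculated from Km(app) = Km(1 + [I]/Ki(app)).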

The nature of series [9]: Inhibition of Plasmodium falciparum recombinant HGPRT expressed in Escherichia coli using Prib-PP as substrate by spectrophotometric assay in presence of guanine. Summed up:
as §1

Series [10] addresses T1, Hypoxanthine-guanine phosphoribosyltransferase (Homo sapiens, UniProt P00492).
T1 sequence (P00492 whole entry): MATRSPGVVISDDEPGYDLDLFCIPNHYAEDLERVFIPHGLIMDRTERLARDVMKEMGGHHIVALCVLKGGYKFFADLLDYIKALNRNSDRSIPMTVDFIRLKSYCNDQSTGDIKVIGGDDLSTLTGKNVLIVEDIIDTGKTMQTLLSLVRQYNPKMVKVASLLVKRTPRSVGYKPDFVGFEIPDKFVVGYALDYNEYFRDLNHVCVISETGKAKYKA
The series can be described thus: Inhibition of human HGPRT using Prib-PP as substrate by spectrophotometric assay in presence of guanine. Summed up:
as §1

In brackets after ≈: the same amount, converted by molar mass. Some results are limits rather than exact numbers.

In the case of `N#CCN(CCn1cnc2c(=O)[nH]c(N)nc21)CCP(=O)(O)O`, the Activity entry in series [1], in [5], in series [6] and in [7] was “Non-toxic” in each case. In addition, the results for the CC50 in [2], in [3] and in series [4] were above 100 µg/mL, 53 µg/mL (≈ 155 µM) and above 100 µg/mL, respectively.
Consider `N#CCCCN(CCn1cnc2c(=O)[nH]c(N)nc21)CCP(=O)(O)O`, for which the Activity entry in series [1], in [5], in series [6] and in series [7] was “Non-toxic” in each case. Also, the half-maximal cytotoxic concentration (CC50) in series [2], in [3] and in [4] was above 100 µg/mL in each case. Besides, the Ki worked out at 8000 nM in series [8], 4000 nM in series [9] and 600 nM in series [10].
With `Nc1nc2c(ncn2CCN(CCO)CCP(=O)(O)O)c(=O)[nH]1`, the Activity entry in series [1], in series [5], in series [6] and in series [7] was “Non-toxic” in each case. Further, in series [3], the CC50 was above 100 µg/mL. In addition, the inhibitory constant (Ki) was found to be 1400 nM in series [8], 200 nM in [9] and 70 nM in series [10].
For the compound `COC(=O)CCCN(CCn1cnc2c(=O)[nH]c(N)nc21)CCP(=O)(O)O`, the Activity entry in series [1], in series [5], in [6] and in series [7] was “Non-toxic” throughout. For the same compound, the 50% cytotoxic concentration (CC50) in [2], in series [3] and in series [4] was above 100 µg/mL throughout. The inhibitory constant (Ki) was above 200000 nM in [8], 1300 nM in [9] and 100 nM in series [10].
Turning to `N#CCCCN(CCn1cnc2c(=O)[nH]cnc21)CCP(=O)(O)O`, the Activity result in series [1], in [5], in [6] and in series [7] was “Non-toxic” each time. In addition, the CC50 in series [2], in series [3] and in series [4] was above 100 µg/mL throughout. For the same compound, the Ki in series [8] is above 230000 nM; in series [9], 6000 nM; in series [10], 29000 nM.
As for `Nc1nc2c(ncn2CCN(CCCC(=O)O)CCP(=O)(O)O)c(=O)[nH]1`, the Activity entry in series [1], in [5], in series [6] and in [7] was “Non-toxic” each time. Besides, the 50% cytotoxic concentration (CC50) in series [2], in series [3] and in [4] was above 100 µg/mL throughout. Besides, the Ki in [8] was 25000 nM; in series [10] it was 100 nM.
Consider `O=C(O)CN(CCn1cnc2c(=O)[nH]cnc21)CCP(=O)(O)O`, for which the Activity entry in series [1], in [5], in series [6] and in series [7] was “Non-toxic” in each case. For the same compound, the CC50 in [2], in series [3] and in [4] was above 100 µg/mL throughout. Also, the Ki in [8] stood at 178000 nM; in series [10] it was 32000 nM.
With `O=c1[nH]cnc2c1ncn2CCNCCP(=O)(O)O`, the Activity entry in series [1], in [5], in [6] and in [7] was “Non-toxic” in each case. This compound came in with a CC50 in series [3] above 100 µg/mL. The inhibitory constant (Ki) is at least 250000 nM in series [8] and at least 200000 nM in series [9].
As to `Nc1nc2c(ncn2CCN(CCC(=O)O)CCP(=O)(O)O)c(=O)[nH]1`, the Activity result in series [1], in [5], in [6] and in series [7] was “Non-toxic” each time. The half-maximal cytotoxic concentration (CC50) in series [2], in [3] and in [4] was above 100 µg/mL in each case. Besides, the Ki in series [8] came to 50 nM; in [9], 200 nM; in series [10] it was 150 nM.
Take `O=C(O)CCN(CCn1cnc2c(=O)[nH]cnc21)CCP(=O)(O)O`: the Activity entry in series [1], in series [5], in [6] and in series [7] was “Non-toxic” in each case. Further, the CC50 in [2], in series [3] and in [4] was above 100 µg/mL each time. Further, the inhibition constant (Ki) is 41000 nM in series [8], 400 nM in series [9] and above 240000 nM in series [10].
With `N#CCCN(CCn1cnc2c(=O)[nH]cnc21)CCP(=O)(O)O`, the Activity entry in series [1], in [5], in series [6] and in [7] was “Non-toxic” throughout. Also, the 50% cytotoxic concentration (CC50) in series [2], in series [3] and in series [4] was above 100 µg/mL each time. For the same compound, the values for the inhibition constant (Ki) in series [8], in [9] and in series [10] were 700 nM, 200 nM and 2400 nM, respectively.
On to `O=c1[nH]cnc2c1ncn2CCN(CCP(=O)(O)O)CCP(=O)(O)O`, for which the Activity entry in series [1], in series [5], in series [6] and in series [7] was “Non-toxic” in each case. In addition, the cytotoxic concentration (CC50) in series [2], in series [3] and in series [4] was above 100 µg/mL in each case. Besides, the Ki was found to be 13000 nM in series [8] and 3000 nM in series [10].
With `COC(=O)CCN(CCn1cnc2c(=O)[nH]cnc21)CCP(=O)(O)O`, the Activity result in [1], in series [5], in [6] and in series [7] was “Non-toxic” throughout. Further, the CC50 in series [2], in series [3] and in [4] was above 100 µg/mL each time. The Ki in [8] is 21000 nM; in series [9] it was 100 nM; in series [10], above 200000 nM.
With `CCOC(=O)CN(CCn1cnc2c(=O)[nH]c(N)nc21)CCP(=O)(O)O`, the Activity entry in series [1], in [5], in series [6] and in [7] was “Non-toxic” each time. Besides, the CC50 in series [2], in [3] and in [4] was above 100 µg/mL in each case. Moreover, the Ki in series [8] came out at 1500 nM; in series [9] it was 1700 nM; in series [10], 100 nM.
On to `N#CCN(CCn1cnc2c(=O)[nH]cnc21)CCP(=O)(O)O`, for which the Activity entry in series [1], in series [5], in series [6] and in series [7] was “Non-toxic” throughout. Besides, the CC50 in series [2], in series [3] and in series [4] was above 100 µg/mL each time. Moreover, the Ki is 47000 nM in [8], at least 250000 nM in series [9] and 35000 nM in series [10].
For the compound `Nc1nc2c(ncn2CCN(CCP(=O)(O)O)CCP(=O)(O)O)c(=O)[nH]1`, the Activity result in series [1], in series [5], in series [6] and in [7] was “Non-toxic” each time. Further, the half-maximal cytotoxic concentration (CC50) in series [2], in [3] and in series [4] was above 100 µg/mL each time. For the same compound, the Ki in series [8] turned out to be 900 nM; in series [9], 300 nM; in [10], 200 nM.
As to `CCOC(=O)CN(CCn1cnc2c(=O)[nH]cnc21)CCP(=O)(O)O`, the Activity entry in series [1], in [5], in series [6] and in [7] was “Non-toxic” in each case. Moreover, the CC50 in series [2], in series [3] and in series [4] was above 100 µg/mL throughout. The Ki in series [8] turned out to be 11000 nM; in series [9], 1900 nM; in series [10], 2600 nM.
`Nc1nc2c(ncn2CCN(CCP(=O)(O)O)CC(=O)O)c(=O)[nH]1`: the Activity entry in series [1], in series [5], in [6] and in [7] was “Non-toxic” each time. Also, the CC50 in series [2], in series [3] and in series [4] was above 100 µg/mL throughout. Besides, the inhibitory constant (Ki) in series [8] was determined as 28000 nM; in [9], 700 nM; in series [10], 1400 nM.
Take `COC(=O)CCCN(CCn1cnc2c(=O)[nH]cnc21)CCP(=O)(O)O`: the Activity result in [1], in [5], in series [6] and in series [7] was “Non-toxic” each time. For the same compound, the CC50 in series [2], in [3] and in series [4] was above 100 µg/mL in each case. In addition, the results for the inhibition constant Ki in [8], in [9] and in series [10] were above 250000 nM, at least 220000 nM and 22000 nM, respectively.
For `Nc1nc2c(ncn2CCNCCP(=O)(O)O)c(=O)[nH]1`, the Activity entry in [1], in [5], in [6] and in series [7] was “Non-toxic” in each case. In [3], the CC50 was above 100 µg/mL. For the same compound, the Ki in series [8] was 11000 nM; in series [9], 16000 nM.

A word on the CC50: it is the concentration that lowers cell viability or growth by half. The Ki is a dissociation constant, usually derived from enzyme kinetics or from competition with a known ligand.
